Shown are actives, neighbours in structure and some others; about 1.4% of the full set was active somewhere.
NR2E3 ag-1: inhibitors of NR2E3-RetCOR corepressor binding, primary screen, NR2E3 agonist project, biochemical, TR-FRET, GST-NR2E3, biotin-RetCOR. actives 0.12% (n = 320,000). Photoreceptor-specific nuclear receptor (Homo sapiens), Q9Y5X4. 1536-well. inhibition of corepressor binding, % at 4.78 µM;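 active means percent inhibition above the cutoff of mean plus 3 SD of all tested compounds, set per screening campaign, cut at about 20% in these data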;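 further: 0% = DMSO wells and 100% = biotin wells as full block of FRET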
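Format: 1536-well format; test system: GST-NR2E3 and biotin-RetCOR proteins; read-out basis: percent inhibition of TR-FRET ratio; timing: 5 h incubation at 4 °C; detection: time-resolved FRET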
NR1D1 modulator: modulators of Rev-erb alpha DNA binding, primary screen, biochemical, FITC-DNA, fluorescence polarization, uHTS. activity, % at 10 µM. Nuclear receptor subfamily 1 group D member 1 (Homo sapiens), P20393. AID 1259318, 2017. Rev-erbα–FITC-DNA binding, 90 min. actives 0.79% (n = 370,000);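 active means activity above about 14%, limit read from the data; passing the limit was not always enough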;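 further: 0% = DMSO wells with 35 nM protein and 100% = DMSO wells with 750 nM protein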
Target sequence (P20393 whole entry, looked up): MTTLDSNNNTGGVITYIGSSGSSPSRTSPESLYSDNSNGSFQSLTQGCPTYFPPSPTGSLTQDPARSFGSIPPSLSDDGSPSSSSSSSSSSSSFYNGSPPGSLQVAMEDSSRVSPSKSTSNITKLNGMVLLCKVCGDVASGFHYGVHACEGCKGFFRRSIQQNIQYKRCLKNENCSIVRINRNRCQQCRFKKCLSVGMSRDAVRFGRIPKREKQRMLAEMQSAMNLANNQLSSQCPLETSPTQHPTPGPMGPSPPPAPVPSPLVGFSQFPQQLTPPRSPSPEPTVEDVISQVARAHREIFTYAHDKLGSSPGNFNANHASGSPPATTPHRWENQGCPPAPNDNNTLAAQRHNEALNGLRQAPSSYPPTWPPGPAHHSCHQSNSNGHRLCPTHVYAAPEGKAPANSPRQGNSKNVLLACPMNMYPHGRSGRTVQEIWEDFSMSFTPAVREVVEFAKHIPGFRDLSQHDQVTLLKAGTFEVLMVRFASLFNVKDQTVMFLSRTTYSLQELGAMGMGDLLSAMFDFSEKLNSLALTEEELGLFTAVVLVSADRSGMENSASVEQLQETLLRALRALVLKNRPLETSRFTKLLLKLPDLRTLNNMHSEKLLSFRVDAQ
PG9 binder: binders of HIV-1 gp120 antibody PG9, primary screen, biochemical, TR-FRET | TR-FRET gp120-PG9 antibody binding | actives 0.43% (n = 360,000) | HIV-1 gp120 / PG9 antibody interaction | inhibition, % at 6.7 µM; in the data active means inhibition above about 8.5%
NR2E3 ag-2: NR2E3 agonists in two-hybrid cells, primary screen, cell-based, luminescence, CHO-S, Gal4-NCOR/VP16-NR2E3. Photoreceptor-specific nuclear receptor (Homo sapiens), Q9Y5X4. luciferase. inhibition of corepressor binding, % at 3.98 µM. actives 0.35% (n = 360,000). AID 602229, 2012;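 active means inhibition above the mean of all tested compounds plus 3 SD, cut at about 70% in these data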;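 further: 0% = DMSO with NR2E3 transfected cells and 100% = cells lacking NR2E3 construct; higher means lower luciferase signal from less NR2E3 corepressor binding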
NR2E3 ag confirm: NR2E3 agonist confirmation in cells, cell-based, luminescence, CHO-S two-hybrid | shares compounds with NR2E3 ag-2 | CHO-S mammalian two-hybrid NR2E3-NCOR, luciferase luminescence | inhibition, % at 3.98 µM | actives 51% (n = 2,300);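 active means average inhibition above a cutoff equal to the mean inhibition of all tested compounds plus one SD, cut at about 70% in these data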;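 further: 0% = DMSO in NR2E3 cells and 100% = DMSO in cells lacking NR2E3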
VP16 counter: GAL4-VP16 reporter modulators, confirmation, counter-screen for NR2E3 agonist project, cell-based, luminescence, CHO-S, high throughput; shares compounds with NR2E3 ag-2; CHO-S GAL4-VP16 luciferase reporter; inhibition, % at 3.98 µM; actives 29% (n = 2,300); AID 624379, 2012;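 active means mean inhibition above a cutoff equal to the average over all tested compounds plus one standard deviation, cut at about 70% in these data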;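 further: luciferase from a UAS reporter driven by GAL4-VP16 transactivation; 0% = DMSO with VP16-transfected cells and 100% = DMSO with cells lacking VP16; higher means less reporter light so more repression of VP16 activity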
Active calls of the source: *; . = not tested or not shown.

SMILES	NR2E3 ag-1	NR1D1 modulator	PG9 binder	NR2E3 ag-2	NR2E3 ag confirm	VP16 counter
N#C/C(=C/c1ccc(N2CCCCC2)o1)C(=O)Nc1ccc(Cl)cc1	0	10	-10	-83	.	.
Nc1ccn(CC(=O)NCc2ccc3[nH]ccc3c2)c(=O)n1	3	4	-1	-46	.	.
Cc1sc2ncnc(NCC(O)c3ccccc3)c2c1C (centres undefined)	2	-7	1	75*	71*	51
Cc1ccc(S(=O)(=O)Nc2cnc3ccccc3c2)cc1	1	0	3	49	44	41
CCCC/C=C1/[C@H](c2ccccc2)N(C)C2=N[C@@H](c3ccccc3)CC(=O)N21	.	3	.	.	.	.
CCN(CC)CCN(C)c1ccc(N2C(=O)C3CC=CCC3C2=O)cc1[N+](=O)[O-] (centres undefined)	-1	3	1	-21	.	.
Cc1c(CN(C)C(=O)c2sc3cc(Cl)ccc3c2Cl)cnn1C	0	4	-3	48	72*	66
O=[N+]([O-])c1cc(Cl)c(O)c2ncccc12	.	5	0	103*	99*	71*
CN=c1scc(-c2cccs2)n1/N=C/c1ccccc1O	-2	6	-1	95*	90*	82*
Cc1cc2c(cc(C(=O)N3CCC(C(=O)N4CCCC4)CC3)n2Cc2c(F)cccc2Cl)o1	-1	-3	0	-27	.	.
CN=c1scc(-c2cccs2)n1/N=C/c1ccc(O)c(O)c1O	1	0	-3	-143	.	.
COc1ccc(C(=O)N=c2sc3c(C)ccc(OC)c3n2C)cc1OC	-1	14	0	-44	.	.
O=S(=O)(c1cccc(Br)c1)N1CCN(c2ccnc3cc(Cl)ccc23)CC1	-1	8	-3	64	65	60
CCCCCCCCC[n+]1cccc2c3ccccc3ccc21	4	.	.	82*	99*	74*
O=C(CCc1nnc2ccc(N3CCC4(CC3)OCCO4)nn12)Nc1cc(F)ccc1F	2	1	-3	4	.	.
CC(C)c1ccc(/C=C(\c2nc3ccccc3[nH]2)S(=O)(=O)c2ccccc2)cc1	-2	-5	-1	100*	97*	7
CC(=O)c1c(C)oc2ccc(NS(=O)(=O)c3ccc(F)cc3C)cc12	1	1	0	70	57	61
O=C(CCCN1C(=O)/C(=C/c2ccc3c(c2)OCO3)SC1=S)Nc1ccc(C(=O)O)cc1	2	1	-4	51	34	64
Oc1c(Cl)cc(Cl)c(Cl)c1CN1CCOCC1	.	5	-1	-19	.	.
COc1cccc(C(=O)Nc2nnc(S(=O)(=O)N(C)Cc3ccc(F)cc3)s2)c1	1	9	0	50	41	19
c1ccc(COc2ccccc2CNC23CC4CC(CC(C4)C2)C3)cc1	-1	1	-1	-4	.	.
CCCCOc1cccc(C2C(C(=O)c3ccc(C)o3)=C(O)C(=O)N2Cc2ccco2)c1 (centres undefined)	.	-1	2	22	.	.
COc1cccc(C(C)(O)c2nc(-c3cc4ccccc4o3)cs2)c1 (centres undefined)	.	4	-3	79*	93*	72*
Nc1ncn([C@@H]2O[C@H](CO)[C@@H](O)[C@H]2O)c(=O)n1	-4	-2	-2	54	40	39
CC(C)COc1ccc(S(=O)(=O)NNC(=O)c2cc3ccccc3o2)cc1	0	0	-2	75*	76*	68
SMILES	NR2E3 ag-1	NR1D1 modulator	PG9 binder	NR2E3 ag-2	NR2E3 ag confirm	VP16 counter
CC(C)OC(=O)C(=O)NNc1ccccc1	-2	1	-5	54	29	0
CSC(=S)N/N=C(\C)c1ccc(Br)cc1	-3	-8	0	82*	-15	-18
Cc1[nH]c(=O)nc(SCc2cccc(Cl)c2)c1C#N	4	4	0	-2	.	.
O=C(COc1ccccc1CNC[C@H]1O[C@@H](n2ccc(=O)[nH]c2=O)[C@H](O)[C@@H]1O)N1CCCCC1	.	0	1	17	.	.
O=C(OCC12CC3CC(CC(C3)C1)C2)c1ccc(NCc2cc(O)ccc2O)cc1	.	0	-2	74*	67	5
Cc1nc2ccc(S(=O)(=O)Nc3cccc(-c4nc5cccnc5s4)c3C)cc2s1	2	2	1	98*	95*	86*
COc1cc(NC(=O)C2CCCN(c3ncccn3)C2)cc(OC)c1 (centres undefined)	1	7	1	4	.	.
CC(=O)N1CCN(C(=O)c2ccc(Cl)c(S(=O)(=O)N3CC(C)OC(C)C3)c2)CC1 (centres undefined)	.	-4	-1	49	0	4
O=C(NNC1=NS(=O)(=O)c2ccccc21)c1ccc(Cl)cc1	1	-2	-1	-31	.	.
O=C(CCC(=O)N1CCOc2ccccc21)NC1CCCCCC1	3	0	0	-36	.	.
CSCc1cc(N(C)c2ccccc2)nc(-c2ccccn2)n1	2	-3	-2	109*	38	19
Cc1ccccc1-c1ccc(CN2C(C(C)C)C(=O)N(Cc3cn(CCC4OCCO4)nn3)CCS2(=O)=O)cc1 (centres undefined)	.	1	-1	-1	.	.
N#CC(c1cccc(Cl)c1)c1ccc2c(C(F)(F)F)cc(C(F)(F)F)nc2n1 (centres undefined)	1	-1	2	110*	99*	91*
Cc1cc(-c2nnc(SCC(=O)Nc3ccccc3C(F)(F)F)o2)c(C)n1-c1ccccc1	-1	5	0	50	29	-8
O=C(COC(=O)c1n[nH]c2ccccc12)NC(=O)NC1CCCC1	2	3	-1	0	.	.
O=C(Nc1cccc(S(=O)(=O)N2CCCCC2)c1)c1ccccc1NS(=O)(=O)c1ccc(F)cc1	-1	1	-2	86*	98*	71*
Cc1cccc(C)c1OCc1cc(C(=O)N(Cc2c(C)nn(C)c2C)C2CC2)no1	-3	1	1	62	61	58
Cn1nc(N)c2c(-c3ccc(Cl)cc3)c(C#N)c(N)nc21	2	3	0	4	.	.
COc1ccc(NC(=O)c2sc3nc(Cc4ccccc4)cc(C(F)(F)F)c3c2N)cc1OC	0	4	-2	-9	.	.
